Test results published in ChEMBL document CHEMBL3997782, “Methoxylated 2'-hydroxychalcones as antiparasitic hit compounds” (Eur J Med Chem, 2017).
In brackets after ≈: the same amount, converted by molar mass.

Tests used:
[1] = Lipophilicity, log P of the compound; format: physicochemical; settings: octanol/water
CYP2D6 = CYP2D6 (Homo sapiens, UniProt P10635); assay: Inhibition of human CYP2D6 expressed in baculovirus-infected insect cells at 10 uM using Luciferin-ME EGE as substrate in presence of NADPH by P450-Glo luminescence assay relative to control; format: ADME; settings: probe Luciferin-ME EGE
CYP2D6, sequence (P10635 whole entry): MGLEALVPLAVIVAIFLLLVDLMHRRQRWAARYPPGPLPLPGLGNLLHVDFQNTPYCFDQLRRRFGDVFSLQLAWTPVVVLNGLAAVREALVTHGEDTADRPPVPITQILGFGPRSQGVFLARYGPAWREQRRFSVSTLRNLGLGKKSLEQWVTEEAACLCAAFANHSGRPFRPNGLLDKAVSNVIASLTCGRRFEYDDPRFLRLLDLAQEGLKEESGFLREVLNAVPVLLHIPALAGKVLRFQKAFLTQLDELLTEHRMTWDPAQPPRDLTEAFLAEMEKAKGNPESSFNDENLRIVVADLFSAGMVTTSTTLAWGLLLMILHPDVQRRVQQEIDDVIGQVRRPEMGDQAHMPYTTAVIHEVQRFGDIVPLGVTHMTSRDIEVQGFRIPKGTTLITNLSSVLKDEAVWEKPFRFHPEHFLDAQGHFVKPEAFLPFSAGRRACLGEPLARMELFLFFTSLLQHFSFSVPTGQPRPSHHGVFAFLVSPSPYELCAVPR
Outline: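 CYP enzymes as microsomal preparations from baculovirus-infected insect cells, run on the P450-Glo luminogenic substrate platform. A fall in light output indicates inhibition.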

[2] = Drug uptake in BALB/c mouse plasma at 1 mg/kg, iv measured after 15 mins by LC-MS method; format: ADME, organism-based
Outline: (§1)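 BALB/c mice dosed either free (8% DMSO; 1 mg/kg IV or 20 mg/kg oral), or 20 mg/kg oral in 50% w/v hydroxypropyl-β-cyclodextrin, or 20 mg/kg oral in 25% cyclodextrins plus 50% PEG 400. Serial submandibular blood samples stored at -20°C. Plasma measured by isocratic LC-MS (acetonitrile:water 80:20, 0.2 ml/min), quantifier transition m/z 315.0>161.0.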

[3] = Drug uptake in BALB/c mouse plasma at 20 mg/kg, po measured after 1 hr by LC-MS method; format: ADME, organism-based; outline: as §1
786-0 = assay: Mitochondrial toxicity in human 786-O cells at 10 uM by mitotracker red chloromethyl-Xrosamine staining based-uptake method relative to control; format: cell-based; settings: 786-0, 10 µM
Outline: (§2)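 786-O renal carcinoma cells kept in RPMI-1640 with 2 mM glutamine, 10% v/v FCS, streptomycin 100 µg/ml and penicillin G 100 U/ml. Mitochondrial toxicity monitored by MitoTracker Red CMXRos uptake with high-content imaging.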

[4] = Drug uptake in BALB/c mouse plasma at 20 mg/kg, po measured after 0.25 hrs by LC-MS method; format: ADME, organism-based; outline: as §1
[5] = Half-life in BALB/c mouse at 20 mg/kg, po by LC-MS method; format: ADME, organism-based; settings: in vivo; outline: as §1
[6] = Drug uptake in BALB/c mouse plasma at 20 mg/kg, po as 50% cyclodextrin formulation measured after 3 hrs by LC-MS method; format: ADME, organism-based; outline: as §1
[7] = Drug uptake in BALB/c mouse plasma at 1 mg/kg, iv measured after 180 mins by LC-MS method; format: ADME, organism-based; outline: as §1
[8] = Drug uptake in BALB/c mouse plasma at 20 mg/kg, po measured after 0.5 hrs by LC-MS method; format: ADME, organism-based; outline: as §1
[9] = Cytotoxicity against human […] cells assessed as cell growth at 10 uM by Cell titer-Glo assay relative to control; format: cell-based; settings: WI-38 cells, read-out: Activity
Outline: (§3)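 A549 and WI-38 cells grown in DMEM with 10% v/v FCS, streptomycin 100 µg/ml and penicillin G 100 U/ml. Cell number read as cellular ATP by CellTiter-Glo luminescence. Growth 60–100% scored non-cytotoxic, 0–60% cytostatic, below 0 cytotoxic.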

[10] = Drug uptake in BALB/c mouse plasma at 20 mg/kg, po as 50%% cyclodextrin formulation measured after 0.75 hrs by LC-MS method; format: ADME, organism-based; outline: as §1
[11] = Half-life in BALB/c mouse at 1 mg/kg, iv by LC-MS method; format: ADME, organism-based; settings: in vivo; outline: as §1
[12] = Drug uptake in BALB/c mouse plasma at 20 mg/kg, po as cyclodextrin/PEG400 formulation measured after 0.25 hrs by LC-MS method; format: ADME, organism-based; outline: as §1
[13] = Drug uptake in BALB/c mouse plasma at 20 mg/kg, po as cyclodextrin/PEG400 formulation measured after 1 hr by LC-MS method; format: ADME, organism-based; outline: as §1
[14] = tested on: Trypanosoma brucei brucei; assay: Anti-parasitic activity against bloodstream form of Trypanosoma brucei brucei Lister 427 after 72 hrs by resazurin-based assay; format: functional; settings: Lister 427, 72 h
Outline: (§4)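 Bloodstream-form T. brucei, modified resazurin-based viability assay. EC50 is the arithmetic mean of at least two independent determinations, each run in triplicate.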

CYP3A4 = CYP3A4 (Homo sapiens, UniProt P08684); assay: Inhibition of human CYP3A4 expressed in baculovirus-infected insect cells at 10 uM using Luciferin-PFBE as substrate in presence of NADPH by P450-Glo luminescence assay relative to control; format: ADME; settings: probe Luciferin-PFBE
CYP3A4, sequence (P08684 whole entry): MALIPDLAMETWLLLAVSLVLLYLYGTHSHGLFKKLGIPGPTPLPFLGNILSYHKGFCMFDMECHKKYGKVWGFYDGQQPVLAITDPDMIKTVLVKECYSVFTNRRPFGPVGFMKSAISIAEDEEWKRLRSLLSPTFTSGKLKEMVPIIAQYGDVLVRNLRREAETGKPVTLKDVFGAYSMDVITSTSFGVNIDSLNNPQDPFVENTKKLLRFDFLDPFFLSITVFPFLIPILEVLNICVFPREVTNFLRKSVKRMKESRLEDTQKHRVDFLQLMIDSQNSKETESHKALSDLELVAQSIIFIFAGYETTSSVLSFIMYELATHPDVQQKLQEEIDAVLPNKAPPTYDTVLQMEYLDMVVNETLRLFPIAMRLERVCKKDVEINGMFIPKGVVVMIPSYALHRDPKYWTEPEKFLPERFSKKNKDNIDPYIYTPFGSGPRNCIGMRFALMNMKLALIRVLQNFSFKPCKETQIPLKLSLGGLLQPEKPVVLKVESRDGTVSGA

[15] = Drug uptake in BALB/c mouse plasma at 1 mg/kg, iv measured after 60 mins by LC-MS method; format: ADME, organism-based; outline: as §1
[16] = Cytotoxicity against human THP1 cells by MTT assay; format: cell-based; settings: THP-1 cells
Outline: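 THP-1 cells differentiated to macrophages with PMA, viability read by colorimetric MTT. CC50 and NOAEL are the arithmetic mean of at least two independent determinations, each run in triplicate.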

Aurora kinase B = Aurora kinase B (Homo sapiens, UniProt Q96GD4); assay: Inhibition of N-terminal-GST-tagged recombinant full length human Aurora B expressed in baculovirus infected Sf9 cells at 10 uM using native Swine Myelin Basic Protein as substrate measured after 60 mins by ADP-Glo assay relative to control; settings: probe native Swine Myelin Basic Protein
Aurora kinase B, sequence (Q96GD4 whole entry): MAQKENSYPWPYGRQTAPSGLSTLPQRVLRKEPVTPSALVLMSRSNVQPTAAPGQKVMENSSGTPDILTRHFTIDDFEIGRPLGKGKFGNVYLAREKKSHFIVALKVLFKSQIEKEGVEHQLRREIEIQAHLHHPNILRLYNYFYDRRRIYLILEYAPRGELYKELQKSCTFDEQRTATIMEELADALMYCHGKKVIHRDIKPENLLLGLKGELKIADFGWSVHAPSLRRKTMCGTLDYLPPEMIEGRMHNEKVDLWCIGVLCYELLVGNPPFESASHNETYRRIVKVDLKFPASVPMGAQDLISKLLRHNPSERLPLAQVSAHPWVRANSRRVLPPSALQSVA
Outline: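 Aurora B kinase activity measured by ADP-Glo, which detects ADP formed through a coupled luciferase luminescence read-out.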

[17] = Cytotoxicity against human […] cells assessed as cell growth by Cell titer-Glo assay; format: cell-based; settings: WI-38 cells; outline: as §3
[18] = Drug uptake in BALB/c mouse plasma at 20 mg/kg, po as 50% cyclodextrin formulation measured after 24 hrs by LC-MS method; format: ADME, organism-based; outline: as §1
[19] = Solubility of the compound in phosphate buffered saline with 50% DMSO measured after 18 hrs by UV-vis spectroscopic method; format: physicochemical
Outline: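 Saturated suspensions prepared at 100 µM in water, 100 µM in PBS, 200 µM in PBS + 10% DMSO and 10 mM in PBS + 50% DMSO. Held 18 h at 25°C, passed through a 0.2 µm filter, then quantified by UV-Vis absorbance at 312 nm using the calculated extinction coefficient.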

[20] = Drug uptake in BALB/c mouse plasma at 20 mg/kg, po as 50% cyclodextrin formulation measured after 0.5 hrs by LC-MS method; format: ADME, organism-based; outline: as §1
Cytochrome P450 2C9 = Cytochrome P450 2C9 (Homo sapiens, UniProt P11712); assay: Inhibition of human CYP2C9 expressed in baculovirus-infected insect cells using Luciferin-H as substrate in presence of NADPH by P450-Glo luminescence assay
Cytochrome P450 2C9, sequence (P11712 whole entry): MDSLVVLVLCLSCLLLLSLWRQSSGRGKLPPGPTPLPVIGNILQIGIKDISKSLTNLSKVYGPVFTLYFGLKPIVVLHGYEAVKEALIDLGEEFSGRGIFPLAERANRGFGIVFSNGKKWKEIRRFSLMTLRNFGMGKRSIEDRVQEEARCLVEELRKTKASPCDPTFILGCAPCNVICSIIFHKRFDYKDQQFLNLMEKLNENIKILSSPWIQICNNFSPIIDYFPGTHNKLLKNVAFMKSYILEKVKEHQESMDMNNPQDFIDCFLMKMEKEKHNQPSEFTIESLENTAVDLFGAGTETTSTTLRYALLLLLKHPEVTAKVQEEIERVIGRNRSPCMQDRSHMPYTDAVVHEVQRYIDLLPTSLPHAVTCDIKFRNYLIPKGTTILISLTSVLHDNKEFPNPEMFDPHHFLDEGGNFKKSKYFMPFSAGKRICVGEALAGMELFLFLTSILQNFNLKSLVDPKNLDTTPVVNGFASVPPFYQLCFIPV

[21] = Cytotoxicity against human A549 cells assessed as cell growth at 10 uM by Cell titer-Glo assay relative to control; format: cell-based; settings: read-out: Activity; outline: as §3
[22] = Mitochondrial toxicity in human 786-O cells by mitotracker red chloromethyl-Xrosamine staining based-uptake method; format: cell-based, 786-0; outline: as §2
[23] = tested on: Trypanosoma brucei brucei; assay: Anti-parasitic activity against bloodstream form of Trypanosoma brucei brucei Lister 427 at 10 uM after 72 hrs by resazurin-based assay relative to control; format: functional; settings: Lister 427, 72 h; outline: as §4
Trypanosoma cruzi = assay: Anti-parasitic activity against Trypanosoma cruzi Y promastigotes infected in HG39 cells at 10 uM by qPCR analysis relative to control; format: functional, cell-based; settings: in the assay text read “trypomastigotes” for “promastigotes”
Outline: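 Confluent HG39 cells (3 x 10^6 per well) infected at a 1:1 ratio with blood-derived T. cruzi Y strain trypomastigotes. Growth inhibition was read as parasite gDNA by TaqMan probe-based quantitative real-time PCR.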

Question: With `COc1cccc(/C=C/C(=O)c2cc(OC)c(OC)cc2O)c1` as the compound, how does the logP [1] read?
Answer: The logP was 3.59.

Question: What about the inhibition at 10 µM (CYP2D6) of the same compound?
Answer: Its inhibition at 10 µM is 58.8%.

Question: What about the concentration at 0.25 h [2] of the same compound?
Answer: The concentration at 0.25 h was 74 nM.

Question: And the concentration at 1 h [3]?
Answer: Its concentration at 1 h is 9 nM.

Question: What about the Activity (786-0) of the same compound?
Answer: The Activity was 3.6%.

Question: And the concentration at 0.25 h [4]?
Answer: The concentration at 0.25 h was 270 nM.

Question: And the half-life [5]?
Answer: Its half-life is 12.6 min.

Question: And the concentration at 3 h [6]?
Answer: Its concentration at 3 h is 10 nM.

Question: What about the concentration at 3 h [7] of the same compound?
Answer: Its concentration at 3 h is 5 nM.

Question: What about the concentration at 0.5 h [8] of the same compound?
Answer: Its concentration at 0.5 h is 49 nM.

Question: And the viability at 10 µM [9]?
Answer: The viability at 10 µM was 96.1%.

Question: What about the concentration at 0.75 h [10] of the same compound?
Answer: The concentration at 0.75 h was 164 nM.

Question: And the half-life [11]?
Answer: The half-life was 62.5 min.

Question: And the concentration at 0.25 h [12]?
Answer: The concentration at 0.25 h was 48 nM.

Question: What about the concentration at 1 h [13] of the same compound?
Answer: The concentration at 1 h was 18 nM.

Question: What about the EC50 [14] of the same compound?
Answer: Its EC50 is 4.2 µM.

Question: What about the inhibition at 10 µM (CYP3A4) of the same compound?
Answer: Its inhibition at 10 µM is 12.4%.

Question: And the concentration at 1 h [15]?
Answer: Its concentration at 1 h is 21 nM.

Question: And the CC50 [16]?
Answer: Its CC50 is 51 µM.

Question: What about the inhibition at 1 h, 10 µM (Aurora kinase B) of the same compound?
Answer: Its inhibition at 1 h, 10 µM is -6.8%.

Question: And the GI50 [17]?
Answer: Its GI50 is 10.8 µM.

Question: And the concentration at 24 h [18]?
Answer: Its concentration at 24 h is 5 nM.

Question: And the solubility at 18 h [19]?
Answer: Its solubility at 18 h is 600 µM (≈ 189 µg/mL).

Question: What about the concentration at 0.5 h [20] of the same compound?
Answer: The concentration at 0.5 h was 563 nM.

Question: And the IC50 (Cytochrome P450 2C9)?
Answer: The IC50 was 42.1 µM.

Question: What about the viability at 10 µM [21] of the same compound?
Answer: Its viability at 10 µM is 95.5%.

Question: What about the IC50 [22] of the same compound?
Answer: Its IC50 is 14.5 µM.

Question: What about the inhibition at 10 µM [23] of the same compound?
Answer: Its inhibition at 10 µM is 100%.

Question: What about the inhibition at 10 µM (Trypanosoma cruzi) of the same compound?
Answer: The inhibition at 10 µM was 46%.
